Assay outcomes as filed in PubChem BioAssay.
An excerpt weighted towards active compounds, which were near 3.5% of everything screened.
MrgX1 agonist: activates human MrgX1 receptor signaling; Q96LB2; MrgX1-HEK293 cells, Fluo-4 calcium fluorescence, agonist mode; hits give high values; B-score at 10 µM; actives 0.44% (n = 310,000); AID 588627;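 active = calcium response B-score plate-corrected fluorescence ratio at least 3 library SD, with starting fluorescence B-score inside 5 SD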
Target sequence (Q96LB2 whole entry, looked up): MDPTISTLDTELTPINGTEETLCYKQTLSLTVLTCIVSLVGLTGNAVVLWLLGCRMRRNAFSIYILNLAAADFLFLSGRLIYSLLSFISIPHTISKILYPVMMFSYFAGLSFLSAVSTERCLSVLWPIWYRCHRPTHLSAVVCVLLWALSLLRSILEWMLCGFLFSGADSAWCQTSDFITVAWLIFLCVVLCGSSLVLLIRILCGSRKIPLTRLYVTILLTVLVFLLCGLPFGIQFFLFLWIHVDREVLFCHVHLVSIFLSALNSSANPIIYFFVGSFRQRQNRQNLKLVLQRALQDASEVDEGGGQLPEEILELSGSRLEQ
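Test system: Stable human MrgX1 HEK293 cell line | Schedule: Overnight plating before 1 h dye loading | Read-out basis: Baseline-normalised fluorescence change ratio, B-scored | Detection: Kinetic calcium dye fluorescence, Fluo-4 NW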
MrgX1 antag: antagonists of human MrgX1 receptor. MRGX1-HEK293 calcium flux, Fluo-4, BAM8-22 antagonism; hits give low values. Q96LB2. actives 1.3% (n = 310,000). B-score at 10 µM. AID 588676;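 active = calcium-response B-score plate-corrected more than 3 library SD below zero, starting fluorescence within 5 deviations, no agonist response on first addition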;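 note: peak minus trough fluorescence over baseline after final BAM8-22 challenge near maximal dose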
MrgX1 allo act: human MrgX1 positive allosteric modulation, primary screen; Q96LB2; MrgX1-HEK293, Fluo-4 calcium flux, FDSS; hits give high values; B-score at 10 µM; actives 0.63% (n = 310,000);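 active = plate-corrected calcium response at least 3 library SD above typical, normal starting fluorescence, not activating the receptor alone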;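 note: compound read alongside a low EC10 to EC30 dose of BAM8-22 agonist; peak minus trough fluorescence over baseline measured at the second addition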
RGS4 inh: inhibitors of human RGS4; P49798; HEK293 M3R/RGS4 inducible, Fluo-4 calcium flux; hits give high values; triggered by carbachol at its EC20; B-score at 10 µM; actives 0.45% (n = 310,000); AID 463165;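 active = B-score, a plate-corrected calcium signal, over three deviations above library mean, with baseline fluorescence within five deviations of library mean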;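 note: RGS4 expression induced by doxycycline in cells with stable M3 receptor; B-score is computed from the integrated fluorescence ratio over baseline after carbachol; higher B-score means a larger calcium signal and so more RGS4 inhibition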
Target sequence (P49798 whole entry, looked up): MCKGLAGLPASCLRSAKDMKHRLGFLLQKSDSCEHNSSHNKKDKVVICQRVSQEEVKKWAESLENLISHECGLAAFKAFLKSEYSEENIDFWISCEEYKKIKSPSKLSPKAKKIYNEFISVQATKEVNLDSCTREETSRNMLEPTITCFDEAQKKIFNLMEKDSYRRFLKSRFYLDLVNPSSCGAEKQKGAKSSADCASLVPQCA
RGS4 pot: potentiators or activators of RGS4; HEK293 M3R/inducible RGS4, carbachol calcium flux Fluo4; hits give low values; actives 0.92% (n = 310,000); B-score at 10 µM; AID 463111;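 active = B-score of the integrated calcium signal more than 4 SD below the library mean, with starting fluorescence not abnormally high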;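 note: negative B-score means reduced calcium response which marks RGS4 activation or potentiation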
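System – HEK293 FlpIn-TREx cells, stable M3R, doxycycline-inducible RGS4 · Reagent – ECmax carbachol challenge · Times – compound preincubation 20 min at room temperature before agonist · Technique – Fluo4 fluorescence kinetic imaging of calcium · Measure – B score of integrated Fluo4 ratio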
RGS4 inh valid: validation of RGS4 inhibitors. shares compounds with RGS4 inh. HEK293 M3R/RGS4, carbachol calcium Fluo-4 fluorescence; carbachol added at its EC20; 0 = buffer wells, 100 = carbachol control. calcium response, % at 10 µM. actives 65% (n = 1,700). AID 492999;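 active = duplicate-averaged calcium response above the buffer-only control mean plus 5 SD of those controls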;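 note: integrated fluorescence ratio F max minus min over baseline F0; higher response in RGS4-induced cells means RGS4 inhibition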
M3R Ca ctr: non-induced cell nonspecific activity of RGS4 inhibitors; shares compounds with RGS4 inh; HEK293 M3R non-induced, carbachol calcium Fluo-4; submaximal (EC20) carbachol stimulus; buffer wells 0%, carbachol control wells 100%; activity (percent), % at 10 µM; actives 20% (n = 1,900); call rule not given here;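 note: RGS4 induction absent so cells express M3R without RGS4; higher means more calcium signal and flags a non-specific hit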
RGS4 inh ctr2: second RGS4 inhibitor counter-screen in uninduced cells lacking carbachol | shares compounds with RGS4 inh | HEK293 M3R/RGS4 non-induced, Fluo-4 calcium, no carbachol; normalised: buffer wells 0%, carbachol wells 100% | calcium response (agonist-mode artifact), % at 10 µM | actives 22% (n = 1,900) | AID 493001;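 active = duplicate-averaged calcium rise in uninduced cells above buffer wells' mean plus 5 SD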
MrgX1 ag reconf: reconfirmed activator of human MrgX1 receptor signaling; shares compounds with MrgX1 agonist; MrgX1-HEK293, Fluo-4 calcium fluorescence, FDSS; activation, % at 10 µM; actives 78% (n = 600);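 active = calcium signal rise, corrected for plate position, at least 3 library SD high, with starting brightness within 5 such deviations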
MrgX1 allo conf: confirmation of human MrgX1 receptor positive allosteric modulators; actives 13% (n = 1,200); activation (ratio percentage), % at 10 µM; shares compounds with MrgX1 allo act; MrgX1-HEK293, Fluo-4 calcium fluorescence, FDSS;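 active = ratio at least 3 SD above the weak peptide control, stable starting fluorescence, no direct agonism earlier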;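 note: compound followed by low BAM8-22 agonist challenge near EC20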
HEK293 Ca flux: counter-screen for MrgX1 antagonists: effect in parental HEK293 cells; Fluo-4 calcium fluorescence, FDSS; fluorescence ratio F(max-min)/F0 at 10 µM; shares compounds with MrgX1 antag; AID 624111; actives 2% (n = 4,000);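 active = duplicate-averaged calcium fluorescence ratio at least three times the standard deviation of buffer wells, a nonspecific response in parental cells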
HEK293 Ca counter: MrgX1 allosteric activator counter-screen hit in parental HEK293 cells. fluorescence ratio F(max-min)/F0 at 10 µM. shares compounds with MrgX1 antag. AID 624114. parental HEK293 calcium flux, Fluo-4 fluorescence ratio; hits give high values. actives 0.4% (n = 4,000);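 active = calcium fluorescence ratio, averaged over duplicates, at least 3 SD of the buffer-well ratio, meaning a nonspecific response in receptor-free cells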;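 note: untransfected parental HEK293 lacking MrgX1 used as counterscreen for MrgX1 allosteric activators; fluorescence change taken during the second addition on a kinetic imager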
HEK293 Ca cntr2: MrgX1 activator counter-screen hit in parental HEK293 cells; shares compounds with MrgX1 antag; Fluo-4 calcium fluorescence (FDSS); hits give high values; fluorescence ratio F(max-min)/F0 at 10 µM; actives 8.7% (n = 4,000);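 active = calcium fluorescence ratio at least three times the spread of buffer wells, meaning a non-specific response in parental cells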
An asterisk follows results filed as active; i = inactive; x = no result given.

SMILES	MrgX1 agonist	MrgX1 antag	MrgX1 allo act	RGS4 inh	RGS4 pot	MrgX1 ag reconf	MrgX1 allo conf	HEK293 Ca flux	HEK293 Ca counter	HEK293 Ca cntr2	others
CCCCn1c(=O)c(C(=O)NC(C)c2ccccc2)c(O)c2ccccc21 (centres undefined)	i	i	9.07*	i	i	x	i	i	50.1*	i
O=C(c1ccc(N2CCCCCC2)c([N+](=O)[O-])c1)N1CCC2(CC1)OCCO2	i	i	i	i	i	x	x	x	x	x
NCC(O)c1cc(O)c(O)cc1F (centres undefined)	i	i	6.54*	x	x	x	i	i	i	i
COC(=O)C1=C(c2cc3ccccc3o2)C[C@@H]2CC[C@H]1N2C(=O)NCc1ccc(F)cc1	i	i	7.93*	i	i	x	i	i	i	i
O=C1NC(=O)N(CCNc2ncc(C(F)(F)F)cc2Cl)C(=O)C1Cc1ccc(Cl)cc1 (centres undefined)	i	i	i	i	i	x	x	x	x	x
Cc1ccccc1-n1c(O)c(/C=C2/C(c3ccccc3)=Nc3ccccc32)c(=O)[nH]c1=O	i	i	i	i	i	x	x	x	x	x
CCCCn1c(=O)c(C(=O)NCCc2ccccc2)c(O)c2ccccc21	i	i	8.09*	i	i	x	i	i	i	i
CN1CCC2(CC1)NC(=O)C1=C(CN(C)CC1)N2	i	i	i	i	i	x	x	x	x	x
CCc1c(C)nc(N)nc1N1N=C1SCC(N)=O	i	i	i	i	i	x	x	x	x	x
C=Cn1c(P(=S)(N2CCOCC2)N2CCOCC2)cc2c1CCCC2	66.1*	i	i	i	i	i	x	i	i	i
Cc1ccc(-c2cc(-c3ccc(C)cc3)[n+](-c3ccccc3)c(-c3ccc(C)cc3)c2)cc1	77.4*	i	i	i	-10.7*	350.6%*	x	i	i	81.8*
CN(C)CC#CCC(O)(c1ccccc1)C1CCCC1 (centres undefined)	i	i	i	i	i	x	x	x	x	x
N#CSCC(=O)N1c2ccccc2CCc2ccccc21	i	i	8.54*	i	i	x	i	i	i	i
CCCN1C2CCCC1CC(NC(C)=O)C2 (centres undefined)	49.9*	i	i	i	i	i	x	i	i	i
CCCN1CCc2cc(O)cc3c2[C@H]1Cc1ccc(O)c(O)c1-3	30.9*	i	i	10.5*	i	i	x	i	i	i	RGS4 inh valid=65.0%*;M3R Ca ctr=i;RGS4 inh ctr2=i
CC[n+]1c(/C=C/C=C/c2ccc(N(C)C)cc2)sc2ccccc21	i	i	i	i	i	x	x	x	x	x
